From ChEMBL document CHEMBL1142247, “Structure-based design of novel groups for use in the P1 position of thrombin inhibitor scaffolds. Part 2: N-acetamidoimidazoles” (Bioorg Med Chem Lett, 2008)
Activity calls are given as the source filed them. No cut-off for these calls is given here.

Tests used:
[1] = Inhibition of trypsin
[2] = system: Plasma; experiment: Anticoagulant potency in human plasma assessed as concentration required to double activated partial thromboplastin time; format: functional, cell-free
[3] = target: Prothrombin (Homo sapiens, UniProt P00734); experiment: Inhibition of thrombin
[4] = Selectivity for thrombin over trypsin
[5] = system: Rattus norvegicus; experiment: Antithrombotic activity against ferric chloride induced thrombosis in rat at 10 ug/kg/min, iv; format: functional, organism-based
In short: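 Ferric chloride-induced thrombosis in rats, with compound given by intravenous infusion at 10 µg/kg/min. Read-out is the number of animals with vessel occlusion out of 6.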

[6] = system: Canis familiaris; experiment: (§1) Half life in dog at 5 mg/kg, po; format: ADME, organism-based, Canis lupus familiaris; set-up: dose 5 mg/kg, route oral; conditions: in vivo
[7] = Half life in dog at 0.5 mg/kg, po; format: ADME, organism-based, Canis lupus familiaris; set-up: dose 0.5 mg/kg, route oral; conditions: in vivo
[8] = Half life in dog at 1 mg/kg, po; format: ADME, organism-based, Canis lupus familiaris; set-up: dose 1 mg/kg, route oral; conditions: in vivo
[9] = Cmax in dog at 0.5 mg/kg, po; format: ADME, organism-based, Canis lupus familiaris; set-up: dose 0.5 mg/kg, route oral; conditions: in vivo
[10] = Half life in rhesus monkey at 5 mg/kg, po; format: ADME, organism-based, Macaca mulatta; set-up: dose 5 mg/kg, route oral; conditions: in vivo
[11] = Cmax in dog at 5 mg/kg, po; format: ADME, organism-based, Canis lupus familiaris; set-up: dose 5 mg/kg, route oral; conditions: in vivo
[12] = as §1; format: ADME, organism-based, Canis lupus familiaris; set-up: dose 5 mg/kg, route oral; conditions: in vivo
[13] = Cmax in rhesus monkey at 5 mg/kg, po; format: ADME, organism-based, Macaca mulatta; set-up: dose 5 mg/kg, route oral; conditions: in vivo

Cc1ncn(CC(=O)NC2CC2)c1Cn1c(C)ccc(NS(=O)(=O)Cc2ccccc2)c1=O
Ki [1]: 185 µM
Activity [2]: 0.68 µM
Ki [3]: 0.0018 µM
Selectivity ratio [4]: 103000

Cc1ncn(CC(=O)NC2CC(N)C2)c1Cn1c(C)ccc(NS(=O)(=O)Cc2ccccc2)c1=O (stereo unspecified)
Ki [1]: 122 µM
Activity [2]: 0.65 µM
Ki [3]: 0.003 µM
Selectivity ratio [4]: 41000

Cc1ncn(CC(=O)NC(C)(C)C)c1Cn1c(C)ccc(NS(=O)(=O)Cc2ccccc2)c1=O
Ki [1]: 68 µM
Activity [2]: 0.52 µM
Ki [3]: 0.00036 µM
Selectivity ratio [4]: 190000

Cc1ncn(CC(=O)NC2CCCNC2)c1Cn1c(C)ccc(NS(=O)(=O)Cc2ccccc2)c1=O (stereo unspecified)
Ki [1]: 110 µM
Activity [2]: 0.35 µM
Ki [3]: 0.00031 µM
Activity [5]: inactive
Selectivity ratio [4]: 355000

Cc1ncn(CC(=O)NCCN)c1Cn1c(C)ccc(NS(=O)(=O)Cc2ccccc2)c1=O
Ki [1]: 85 µM
Activity [2]: 0.39 µM
Ki [3]: 0.0009 µM
Activity [5]: inactive
Selectivity ratio [4]: 94000

Cc1ncn(CC(=O)NC(C)(C)CN)c1Cn1c(C)ccc(NS(=O)(=O)Cc2ccccc2)c1=O
Ki [1]: 70 µM
Activity [2]: 0.32 µM
Ki [3]: 0.0003 µM
Selectivity ratio [4]: 233000

Cc1nc(N)ccc1CNC(=O)Cn1c(C)ccc(NS(=O)(=O)Cc2ccccc2)c1=O [L-374087]
Ki [1]: 3.2 µM
Activity [2]: 0.21 µM
t1/2 [6]: 2.5 h
half-life [7]: 3.8 h
half-life [8]: 2.5 h
Cmax [9]: 2000 nM
Selectivity ratio [4]: 6400

Cc1nc[nH]c1CNC(=O)Cn1c(C)ccc(NS(=O)(=O)Cc2ccccc2)c1=O
Ki [1]: 43 µM
Activity [2]: 1.1 µM

CCC(C)(C)NC(=O)Cn1cnc(C)c1Cn1c(C)ccc(NS(=O)(=O)Cc2ccccc2)c1=O
Ki [1]: 34 µM
Activity [2]: 0.56 µM
Ki [3]: 0.00019 µM
Selectivity ratio [4]: 180000

Cc1ncn(CC(=O)NC2CCCNC2)c1CNC(=O)Cn1c(C)cnc(NCCc2ccccc2)c1=O (stereo unspecified)
Ki [1]: 18 µM
half-life [10]: 1.1 h
Cmax [11]: 1460 nM
Activity [2]: 0.7 µM
half-life [12]: 1.6 h
Ki [3]: 0.0012 µM
Cmax [13]: 360 nM

CCNC(=O)Cn1cnc(C)c1Cn1c(C)ccc(NS(=O)(=O)Cc2ccccc2)c1=O
Ki [1]: 137 µM
Activity [2]: 0.7 µM
Ki [3]: 0.002 µM
Selectivity ratio [4]: 70000

Cc1ncn(CC(=O)NN2CCOCC2)c1Cn1c(C)ccc(NS(=O)(=O)Cc2ccccc2)c1=O
Ki [1]: 101 µM
Activity [2]: 0.51 µM
Ki [3]: 0.0019 µM
Selectivity ratio [4]: 53000

Cc1ncn(CC(=O)NN2CC(O)C2)c1Cn1c(C)ccc(NS(=O)(=O)Cc2ccccc2)c1=O
Ki [1]: 167 µM
Activity [2]: 0.66 µM
Ki [3]: 0.0028 µM
Selectivity ratio [4]: 48000

Cc1ncn(CC(=O)NCC(F)(F)F)c1Cn1c(C)ccc(NS(=O)(=O)Cc2ccccc2)c1=O
Ki [1]: 49 µM
Activity [2]: 0.53 µM
Ki [3]: 0.00083 µM
Selectivity ratio [4]: 59000

Cc1ncn(CC(=O)NN2CCCCC2)c1Cn1c(C)ccc(NS(=O)(=O)Cc2ccccc2)c1=O
Ki [1]: 56 µM
Activity [2]: 0.37 µM
Ki [3]: 0.00065 µM
Activity [5]: inactive
Selectivity ratio [4]: 86000

Cc1ncn(CC(=O)NCC(C)(C)N)c1Cn1c(C)ccc(NS(=O)(=O)Cc2ccccc2)c1=O
Ki [1]: 80 µM
Activity [2]: 0.26 µM
Ki [3]: 0.00068 µM
Selectivity ratio [4]: 118000

Cc1ncn(CC(=O)OC(C)(C)C)c1Cn1c(C)ccc(NS(=O)(=O)Cc2ccccc2)c1=O
Ki [1]: 50 µM
Ki [3]: 0.00048 µM
Selectivity ratio [4]: 104000

Cc1ncn(CC(=O)NCCO)c1Cn1c(C)ccc(NS(=O)(=O)Cc2ccccc2)c1=O
Ki [1]: 115 µM
Activity [2]: 0.85 µM
Ki [3]: 0.0024 µM
Selectivity ratio [4]: 48000

Cc1ncn(CC(=O)NCC2CC2)c1Cn1c(C)ccc(NS(=O)(=O)Cc2ccccc2)c1=O
Ki [1]: 57 µM
Ki [3]: 0.0011 µM
Selectivity ratio [4]: 52000
